A short description of data set [1]: Antiproliferative activity against human KBVIN cells assessed as reduction in cell viability incubated for 72 hrs by SRB assay. It is filed as functional. The essentials:
(§1)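 Sulforhodamine B assay across a human tumor cell line panel, with CA-4 run in parallel as positive control. GI50 is the concentration giving 50% growth inhibition, read from dose–response curves. Values are mean ± SD of at least three independent experiments.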
(In general: Sulforhodamine B stains cellular protein and so reports cell mass.)

The subject of data set [2] is MDA-MB-231. Put plainly: Antiproliferative activity against human MDA-MB-231 cells assessed as reduction in cell viability incubated for 72 hrs by SRB assay. It is filed as functional. Conditions: MDA-MB-231, 72 h. An outline of the steps: as §1
A further data set deals with MCF7. Put plainly: Antiproliferative activity against human MCF7 cells assessed as reduction in cell viability incubated for 72 hrs by SRB assay. It is filed as functional. The note with it: MCF7, 72 h. The essentials: as §1
A further data set relates to KB. Put plainly: Antiproliferative activity against human KB cells assessed as reduction in cell viability incubated for 72 hrs by SRB assay. It is filed as functional. An outline of the steps: as §1
Another data set deals with A549. Put plainly: Antiproliferative activity against human A549 cells assessed as reduction in cell viability incubated for 72 hrs by SRB assay. It is filed as functional. Conditions: A549, 72 h. An outline of the steps:
as §1

Data set [3] can be described thus: Potency index, ratio of GI50 of paclitaxel to GI50 of compound for antiproliferative activity against human KBVIN cells assessed as reduction in cell viability incubated for 72 hrs by SRB assay. It is filed as functional.
The subject of data set [4] is MDA-MB-231. Put plainly: Cell cycle arrest in human MDA-MB-231 cells assessed as increase in accumulation of G2/M phase at 3 times of antiproliferative IC50 incubated for 24 hrs by propidium iodide based flow cytometry. It is filed as functional. An outline of the steps: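 Cells were fixed in EtOH, stained with propidium iodide in the presence of RNase, and analysed by flow cytometry. Cell count was plotted against linear PI fluorescence.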

The subject of data set [5] is MDA-MB-231. The data set is described as follows: Inhibition of tubulin polymerization in human MDA-MB-231 cells at 3 times of antiproliferative IC50 incubated for 24 hrs by DAPI staining based confocal fluorescence microscopy. It is filed as functional, cell-based. The essentials:
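Cells were fixed in 4% PFA/PBS, immunostained for α-tubulin and counterstained with DAPI. Microtubule networks were imaged by confocal fluorescence microscopy as projections of 15–20 confocal images.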

Data set [6] can be described thus: Solubility of compound at pH 7.4 incubated for 4 hrs by HPLC-UV analysis. Conditions: buffer. It is filed as physicochemical.
Data set [7] in a line: Lipophilicity, logP of compound incubated for 24 hrs with stirrer and measured after overnight by HPLC-UV analysis. It is filed as physicochemical.

≈ marks a conversion by molar mass, not a printed value. Calls of active or inactive are those of the source. The rule behind the calls is not given here.

With `COc1ccc2c(c1)NC(=O)CN2c1nc(Cl)nc2cccnc12`, the GI50 (usually the concentration at which growth is held to half of that of the control) in data set [1] was 5.7 nM; in the data set with MDA-MB-231 [2] it was 7.7 nM; in the data set with MCF7, 8.4 nM; in the data set with KB, 5.6 nM; in the data set with A549, 5.3 nM. Also, in data set [3], the RatioGI50 turned out to be 340. Further, in the data set with MDA-MB-231 [4], the result was Active.
In the case of `CNc1nc(N2CC(=O)Nc3cc(OC)ccc32)c2cc(OC)c(OC)cc2n1`, the GI50 was found to be 506 nM in [1]; 74 nM with MDA-MB-231 [2]; 84 nM in the data set with MCF7; 51 nM in the data set with KB; 54 nM with A549. Also, the result in the data set with MDA-MB-231 [4] was Active.
On to `COc1ccc(/C=C\c2cc(OC)c(OC)c(OC)c2)cc1O` [COMBRETASTATIN A4], for which the GI50 in data set [1] stood at 3.8 nM; with MDA-MB-231 [2], 8.2 nM; in the data set with MCF7 it was 84 nM; in the data set on KB it was 3.6 nM; with A549 it was 5.5 nM. In addition, the inhibition entry in the data set with MDA-MB-231 [5] was “Active”. In addition, in the data set with MDA-MB-231 [4], the outcome was Active.
As for `COc1ccc2c(c1)NC(=O)CN2c1ncnc2ccc(Br)cc12`, the GI50 was found to be 5 nM in data set [1]; 9.6 nM in the data set with MDA-MB-231 [2]; 9.4 nM with MCF7; 5 nM in the data set with KB; 5.5 nM in the data set on A549. Also, the RatioGI50 in [3] was 340. Further, in the data set with MDA-MB-231 [4], the result was Active.
As for `COc1ccc2c(c1)NC(=O)CN2c1nc(NCCCO)nc2cc(OC)c(OC)cc12`, the 50% growth inhibitory concentration (GI50) in data set [1] is more than 10000 nM; with MDA-MB-231 [2], 820 nM; in the data set on MCF7, 950 nM; with KB, 516 nM; in the data set with A549, 997 nM.
For `COc1ccc2c(c1)NC(=O)CCCN2c1nc(C)nc2ccccc12`, in that order: 5560 nM, 9700 nM, 10500 nM, 5700 nM and 5900 nM.
As to `COc1ccc2c(c1)NC(=O)CN2c1cc(C)nc2ccccc12`, the GI50 was found to be 4.8 nM in data set [1], 8 nM with MDA-MB-231 [2], 4.6 nM in the data set with KB and 5.4 nM in the data set with A549. Further, in data set [6], the solubility (in general, how much of the substance goes into solution per volume) at 4 h worked out at 10.9 µg/mL (≈ 34.1 µM). In the data set on MDA-MB-231 [5], the inhibition result was “Active”. Also, the RatioGI50 in data set [3] is on record as 340. The result in the data set with MDA-MB-231 [4] was Active. Also, in data set [7], the lipophilicity (logP) (usually the decadic logarithm of the partition coefficient of the neutral form, usually between octanol and water) at 24 h was 2.96.
With `COc1ccc2c(c1)NC(=O)CN2c1nccc2nccnc12`, the GI50 amounted to 638 nM in data set [1]; 915 nM in the data set on MDA-MB-231 [2]; 908 nM in the data set on MCF7; 777 nM with KB; 617 nM in the data set on A549.
Turning to `COc1ccc2c(c1)NC(=O)CN2c1nc(OC)nc2cc(OC)c(OC)cc12`, the GI50 in data set [1] is 919 nM; in the data set with MDA-MB-231 [2] it was 760 nM; with MCF7 it was 968 nM; with KB, 506 nM; in the data set with A549, 544 nM. For the same compound, in the data set on MDA-MB-231 [4], the outcome was Active.
For the compound `COc1ccc2c(c1)NC(=O)CCCCN2c1nc(C)nc2ccccc12`, the GI50 (in data set [1]; in the data set with MDA-MB-231 [2]; with MCF7; in the data set on KB; with A549) was more than 10000 nM in each case.
As to `COc1ccc2c(c1)NC(=O)CCN2c1nc(C)nc2ccccc12`, the GI50 in data set [1] amounted to 696 nM; with MDA-MB-231 [2], 95 nM; with MCF7, 933 nM; in the data set with KB, 725 nM; in the data set on A549 it was 838 nM. Further, in the data set on MDA-MB-231 [4], the outcome was Active.
Take `COc1ccc2c(c1)NC(=O)CN2c1ncnc2ncccc12`: the concentration for 50% growth inhibition (GI50) in [1] stood at 650 nM; in the data set with MDA-MB-231 [2], 2290 nM; in the data set with MCF7, 1200 nM; with KB, 480 nM; in the data set on A549 it was 566 nM. For the same compound, the result in the data set on MDA-MB-231 [4] was Active.
Take `COc1ccc2c(c1)NC(=O)CN2c1nccc2c1NC=CN2`: the GI50 (in [1]; in the data set on MDA-MB-231 [2]; with MCF7; in the data set on KB; with A549) was more than 40000 nM throughout.
`COc1ccc2c(c1)C(=O)NCCN2c1nc(C)nc2ccccc12`: the GI50 (in [1]; with MDA-MB-231 [2]; with MCF7; with KB; with A549) was more than 2000 nM each time.
For the compound `COc1ccc2c(c1)NC(=O)CN2c1nc(Cl)nc2cc(OC)c(OC)cc12`, the 50% growth inhibitory concentration (GI50) was 65 nM in [1]; 76 nM in the data set with MDA-MB-231 [2]; 82 nM in the data set with MCF7; 45 nM in the data set on KB; 50 nM with A549. In the data set on MDA-MB-231 [4], the outcome was Active.
As for `CC(=O)O[C@H]1C(=O)[C@@]2(C)[C@H]([C@H](OC(=O)c3ccccc3)[C@]3(O)C[C@H](OC(=O)[C@H](O)[C@@H](NC(=O)c4ccccc4)c4ccccc4)C(C)=C1C3(C)C)[C@]1(OC(C)=O)CO[C@@H]1C[C@@H]2O` [PACLITAXEL], the GI50 in data set [1] came out at 1960 nM; in the data set on MDA-MB-231 [2], 5.2 nM; in the data set with MCF7, 8.3 nM; with KB it was 4.1 nM; with A549, 2.4 nM.

The record behind these values is ChEMBL document CHEMBL4334543, “Scaffold Hopping-Driven Optimization of 4-(Quinazolin-4-yl)-3,4-dihydroquinoxalin-2(1H)-ones as Novel Tubulin Inhibitors” (ACS Med Chem Lett, 2020).
